pIC50: −log10 of the molar value. Activity calls are given as the source filed them. The calls are words filed in the database; no cut-off is given here.
How the values were obtained:
THP-1 [1] = assay: (§1) Antiinflammatory activity in human THP1 cells assessed as suppression of LPS and TiO2-induced TNF-alpha production at 10 uM after 24 hrs by induced inflammasome assay; assay type: functional
Procedure, shortened: (§2)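 THP-1 cells stimulated with bacterial LPS plus titanium dioxide (TiO2) to drive proinflammatory cytokine output and NLRP3 inflammasome assembly. Compounds were added to the induced cells, and IL-6, IL-33, TNF-α and IL-1β production was then measured.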

THP-1 [2] = assay: (§3) Antiinflammatory activity in human THP1 cells assessed as suppression of LPS and TiO2-induced IL-1beta production at 10 uM after 24 hrs by induced inflammasome assay; assay type: functional; procedure, shortened: as §2
SR [3] = assay: Cytotoxicity against human SR cells at 1 to 10 uM after 72 hrs by Alamar Blue viability assay; assay type: functional, cell-based
THP-1 [4] = assay: Antiinflammatory activity in human THP1 cells assessed as suppression of LPS and TiO2-induced IL-1beta production at 100 uM after 24 hrs by induced inflammasome assay; assay type: functional, cell-based; procedure, shortened: as §2
Caspase-1 = biological target: T1, Caspase-1 (Homo sapiens, UniProt P29466); assay: Inhibition of caspase-1 (unknown origin)
T1 sequence (P29466 whole entry): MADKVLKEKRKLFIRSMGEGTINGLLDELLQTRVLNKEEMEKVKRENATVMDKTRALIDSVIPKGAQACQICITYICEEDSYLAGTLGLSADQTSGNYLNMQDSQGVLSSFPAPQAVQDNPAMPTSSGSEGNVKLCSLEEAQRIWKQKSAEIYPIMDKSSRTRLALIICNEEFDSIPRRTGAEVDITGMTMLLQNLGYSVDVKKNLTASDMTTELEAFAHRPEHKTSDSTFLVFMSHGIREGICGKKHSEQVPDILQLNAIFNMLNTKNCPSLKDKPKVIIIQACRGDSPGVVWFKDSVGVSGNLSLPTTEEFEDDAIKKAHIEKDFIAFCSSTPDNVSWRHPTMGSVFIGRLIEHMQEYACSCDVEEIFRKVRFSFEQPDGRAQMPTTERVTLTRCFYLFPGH

THP-1 [5] = assay: Antiinflammatory activity in human THP1 cells assessed as suppression of LPS and TiO2-induced IL-33 production at 10 uM after 24 hrs by induced inflammasome assay; assay type: functional, cell-based; procedure, shortened: as §2
THP-1 [6] = assay: Antiinflammatory activity in human THP1 cells assessed as suppression of LPS and TiO2-induced IL-6 production at 10 uM after 24 hrs by induced inflammasome assay; assay type: functional, cell-based; procedure, shortened: as §2
THP-1 [7] = assay: Antiinflammatory activity against human THP1 cells assessed as suppression of LPS and TiO2-induced IL-33 production at 100 uM after 24 hrs by induced inflammasome assay; assay type: functional, cell-based; procedure, shortened: as §2
MOLT-4 [8] = assay: (§4) Cytotoxicity against human MOLT4 cells after 96 hrs by Hoechst-staining based nuclei image analysis; assay type: functional
THP-1 [9] = assay: Antiinflammatory activity against human THP1 cells assessed as suppression of LPS and TiO2-induced IL-6 production at 100 uM after 24 hrs by induced inflammasome assay; assay type: functional, cell-based; procedure, shortened: as §2
CCRF-CEM [10] = assay: Cytotoxicity against human CCRF-CEM cells at 1 to 10 uM after 72 hrs by Alamar Blue viability assay; assay type: functional, cell-based
MOLT-4 [11] = assay: Cytotoxicity against human MOLT4 cells at 1 to 10 uM after 72 hrs by Alamar Blue viability assay; assay type: functional, cell-based
RPMI-8226 [12] = assay: Cytotoxicity against human RPMI8226 cells at 1 to 10 uM after 72 hrs by Alamar Blue viability assay; assay type: functional, cell-based
LOX IMVI [13] = assay: Cytotoxicity against human LOXIMVI cells after 96 hrs by Hoechst-staining based nuclei image analysis; assay type: functional
THP-1 [14] = assay: Antiinflammatory activity against human THP1 cells assessed as suppression of LPS and TiO2-induced TNF-alpha production at 100 uM after 24 hrs by induced inflammasome assay; assay type: functional, cell-based; procedure, shortened: as §2
RPMI-8226 [15] = assay: (§5) Cytotoxicity against human RPMI8226 cells after 96 hrs by Hoechst-staining based nuclei image analysis; assay type: functional
Stromelysin-1 = Stromelysin-1 (Homo sapiens, UniProt P08254); assay: Inhibition of MMP-3 (unknown origin)
Stromelysin-1, sequence (P08254 whole entry): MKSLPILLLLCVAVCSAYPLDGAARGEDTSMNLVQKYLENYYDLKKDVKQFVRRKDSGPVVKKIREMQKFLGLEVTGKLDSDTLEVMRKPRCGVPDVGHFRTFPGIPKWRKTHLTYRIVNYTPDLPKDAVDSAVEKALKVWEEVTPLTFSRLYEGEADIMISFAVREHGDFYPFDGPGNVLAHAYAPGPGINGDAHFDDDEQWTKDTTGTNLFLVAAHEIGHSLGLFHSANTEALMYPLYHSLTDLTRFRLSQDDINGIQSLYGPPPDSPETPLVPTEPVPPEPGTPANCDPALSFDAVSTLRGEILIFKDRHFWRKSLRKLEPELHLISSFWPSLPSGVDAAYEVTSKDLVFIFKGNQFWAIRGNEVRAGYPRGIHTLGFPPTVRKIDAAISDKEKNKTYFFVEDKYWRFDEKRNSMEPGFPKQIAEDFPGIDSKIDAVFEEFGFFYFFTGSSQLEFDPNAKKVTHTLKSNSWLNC

LOX IMVI [16] = assay: Cytotoxicity against human LOXIMVI cells at 1 to 10 uM after 72 hrs by Alamar Blue viability assay; assay type: functional, cell-based
SR [17] = assay: Cytotoxicity against human SR cells after 96 hrs by Hoechst-staining based nuclei image analysis; assay type: functional
[18] = Cytotoxicity against human RPMI8226 cells after 72 hrs by Alamar Blue viability assay; assay type: functional; details: RPMI-8226, 72 h
Y79 [19] = assay: Cytotoxicity against human Y79 cells after 72 hrs by Alamar Blue viability assay; assay type: functional, cell-based; details: Y79, 72 h
[20] = as §1; assay type: functional, THP-1; procedure, shortened: as §2
[21] = as §3; assay type: functional, THP-1; procedure, shortened: as §2
[22] = Cytotoxicity against human MOLT4 cells after 72 hrs by Alamar Blue viability assay; assay type: functional; details: MOLT-4, 72 h
Y79 [23] = assay: Cytotoxicity against human Y79 cells after 96 hrs by Hoechst-staining based nuclei image analysis; assay type: functional, cell-based; details: Y79, 96 h
CCRF-CEM [24] = assay: Cytotoxicity against human CCRF-CEM cells after 72 hrs by Alamar Blue viability assay; assay type: functional
CCRF-CEM [25] = assay: Cytotoxicity against human CCRF-CEM cells after 96 hrs by Hoechst-staining based nuclei image analysis; assay type: functional
[26] = Cytotoxicity against human LOXIMVI cells after 72 hrs by Alamar Blue viability assay; assay type: functional; details: LOX IMVI
[27] = as §4; assay type: functional; details: MOLT-4, 96 h
SR [28] = assay: Cytotoxicity against human SR cells after 72 hrs by Alamar Blue viability assay; assay type: functional
[29] = as §5; assay type: functional; details: RPMI-8226, 96 h

SMILES | Activity (SR [3]) | pIC50 (Caspase-1) | Activity (THP-1 [5]) | Activity (THP-1 [6]) | Activity (MOLT-4 [8]) | Activity (CCRF-CEM [10]) | Activity (MOLT-4 [11]) | Activity (RPMI-8226 [12]) | Activity (LOX IMVI [13]) | Activity (RPMI-8226 [15]) | pIC50 (Stromelysin-1) | Activity (LOX IMVI [16]) | Activity (SR [17]) | further results
CCCCCCCCCC(=O)[C@@H]1C(=O)O[C@@]2(C)C(=O)C=C3C=C(C[C@H](C)O)OC=C3[C@@H]12 | inactive | 3.82 | inactive | inactive | inactive | inactive | inactive | inactive | inactive | inactive | 3.89 | inactive | inactive | Activity (THP-1 [1]): inactive; Activity (THP-1 [2]): inactive; Activity (THP-1 [4]): Active; Activity (THP-1 [7]): Active; Activity (THP-1 [9]): Active; Activity (THP-1 [14]): Active
CCCCCCCCCC(=O)C1=C2C=C3C=C(C[C@H](C)O)N(CCO)C=C3C(=O)[C@]2(C)OC1=O | – | 4.30 | – | – | – | – | – | – | – | – | 4.35 | – | – | –
CCCCCCCCCC(=O)[C@@]12O[C@@]13C1=COC(C[C@H](C)O)=CC1=CC(=O)[C@]3(C)OC2=O | – | 4.60 | Active | Active | – | – | – | – | – | – | 4.82 | – | – | GI50 [18]: 10 µM; pIC50 (Y79 [19]): 5.96; Activity [20]: 95%; Activity [21]: 95%; GI50 [22]: 10 µM; pIC50 (Y79 [23]): 5.96; GI90 (CCRF-CEM [24]): 10 µM; GI90 (CCRF-CEM [25]): 10 µM; GI50 [26]: 10 µM; GI50 [27]: 10 µM; GI50 (SR [28]): 10 µM; GI50 [29]: 10 µM; GI50 (SR [17]): 10 µM
CCCCCCCCCC(=O)C[C@@H]1C2=COC(C[C@H](C)O)=CC2=CC(=O)[C@]1(C)O | inactive | – | – | – | inactive | inactive | inactive | inactive | inactive | inactive | – | inactive | inactive | –
